Data set [1] can be described thus: melting temperature; fluorescence melt of hairpins on a sequencing array, two-state fit, raised by 9.35 °C to match UV melts. The conditions noted are these: sodium 0.088 M. The gist of the method: (§1)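 Cy3 signals were normalised both to pre-quench Cy3 and to control constructs. They came from library hairpins carrying annealed Cy3 and quencher oligos on a sequenced MiSeq flow cell, imaged in 50 mM Na-HEPES pH 8.0, 25 mM NaCl, in 2.5 °C steps up to 60 °C. Bootstrapped two-state fits gave melting temperature and folding enthalpy, and four replicates were combined by inverse variance. Fitted temperatures were then raised by 9.35 °C to match UV melts.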

A short description of data set [2]: folding enthalpy; higher = less favourable; fluorescence melt of hairpins on a sequencing array, two-state fit. The conditions noted are these: sodium 0.088 M. Put shortly:
as §1

57 sequences from the array DNA melting data of Ke et al. (doi:10.1101/2024.01.08.574731) can be followed below.

GCGGGGGGAAACCTCCGC ((((.((....)).)))): the Tm in data set [1] was found to be 66.7 °C. For the same sequence, the folding enthalpy in data set [2] is -40.9 kcal/mol.
In the same order, the values of GCGGGGTCCGC ((((...)))) are 55.5 °C and -28.7 kcal/mol.
The like results for GCGGGTCCCGC ((((...)))) were, in that order, 56.4 °C and -28.1 kcal/mol.
The like results for GCGGGTGCCGC ((((...)))) were, in that order, 55.9 °C and -23.3 kcal/mol.
Take GCGGGTGGAAACATCCGC ((((.((....)).)))): the Tm in data set [1] amounted to 64 °C. Further, the folding enthalpy in data set [2] is -43 kcal/mol.
In the case of GCGGGTTTCCGC ((((....)))), the Tm in data set [1] came out at 59.2 °C. In addition, in data set [2], the folding enthalpy is -28.2 kcal/mol.
The like results for GCGGTACCCGC ((((...)))) were, in that order, 63.3 °C and -18.7 kcal/mol.
In the same order, the values of GCGGTAGCCCGC ((((....)))) are 62 °C and -12.3 kcal/mol.
Take GCGGTAGGAAACTATCGC (((.(((....))).))): the Tm in data set [1] was found to be 53.7 °C. The folding enthalpy in data set [2] was -37.9 kcal/mol.
The like results for GCGGTCAGCCGC ((((....)))) were, in that order, 57.4 °C and -27.7 kcal/mol.
The like results for GCGGTCGAAAGACATCGC ((((((....)))..))) were, in that order, 49.1 °C and -20.7 kcal/mol.
In the same order, the values of GCGGTCGAAAGACGCGC ((((((....))).))) are 65.6 °C and -30.8 kcal/mol.
Consider GCGGTCGAAAGACGGCGC ((((((....)))..))), for which, in data set [1], the Tm amounted to 63.9 °C. In addition, the folding enthalpy in data set [2] is -31.3 kcal/mol.
Turning to GCGGTCGAAAGACGTCGC ((((((....)))..))), the Tm in data set [1] was 50.5 °C. Also, the folding enthalpy in data set [2] is -23.7 kcal/mol.
The like results for GCGGTCGAAAGACTCGC ((((((....))).))) were, in that order, 54.6 °C and -29 kcal/mol.
In the same order, the values of GCGGTCGAAAGACTTCGC ((((((....)))..))) are 47.6 °C and -21.6 kcal/mol.
In the same order, the values of GCGGTCGGAAACGGCTGC ((.(.((....)).).)) are 53.4 °C and -36.8 kcal/mol.
As to GCGGTCTCCCGC ((((....)))), the Tm in data set [1] was found to be 55.5 °C. Besides, the folding enthalpy in data set [2] is -33.4 kcal/mol.
As to GCGGTGCCCGC ((((...)))), in data set [1], the Tm is 55.5 °C. Also, the folding enthalpy in data set [2] is -19.3 kcal/mol.
In the same order, the values of GCGGTGCGAAAGCAATGC ((..(((....)))..)) are 59 °C and -29.2 kcal/mol.
In the same order, the values of GCGGTGCGAAAGCCCAGC ((.(.((....)).).)) are 54.2 °C and -21.6 kcal/mol.
Regarding GCGGTGCGAAAGCTCGGC ((.(.((....)).).)), the Tm in data set [1] turned out to be 51 °C. In addition, in data set [2], the folding enthalpy is -19.1 kcal/mol.
In the same order, the values of GCGGTGGCCCGC ((((....)))) are 61 °C and -16.3 kcal/mol.
The like results for GCGGTGGCGAAAGCCCGC (((..(((....)))))) were, in that order, 66.9 °C and -23.3 kcal/mol.
In the same order, the values of GCGGTGGGAAACCGTCGC (((..((....))..))) are 55.5 °C and -14.3 kcal/mol.
With GCGGTGGGCCGC ((((....)))), in data set [1], the Tm was 65.8 °C. Besides, the folding enthalpy in data set [2] was -13.9 kcal/mol.
On to GCGGTTCCGAAAGGACGC (((..(((....)))))), for which, in data set [1], the Tm is 51.7 °C. Further, the folding enthalpy in data set [2] is -25 kcal/mol.
GCGGTTCGCCGC ((((....)))): in data set [1], the Tm is 64.5 °C. In addition, in data set [2], the folding enthalpy is -23.3 kcal/mol.
In the same order, the values of GCGGTTGCCCGC ((((....)))) are 62 °C and -14.9 kcal/mol.
The like results for GCGGTTGGAAACAGCTGC ((.(.((....)).).)) were, in that order, 52.3 °C and -25.9 kcal/mol.
In the case of GCGGTTGGAAACAGTCGC (((..((....))..))), the Tm in data set [1] came out at 44.2 °C. For the same sequence, in data set [2], the folding enthalpy is -25.3 kcal/mol.
The like results for GCGGTTGGAAACGACCGC (((((.(....).))))) were, in that order, 62.9 °C and -48.8 kcal/mol.
In the same order, the values of GCGTAAACGAAAGTTCGC (((..(((....)))))) are 48.2 °C and -33.7 kcal/mol.
The like results for GCGTAACGAAAGTTCGC (((.(((....)))))) were, in that order, 55.9 °C and -36.1 kcal/mol.
Turning to GCGTAACGAAAGTTGCGC (((.(((....))).))), the Tm in data set [1] amounted to 63 °C. The folding enthalpy in data set [2] was -53 kcal/mol.
The like results for GCGTAAGAACGC ((((....)))) were, in that order, 49.5 °C and -15.8 kcal/mol.
In the same order, the values of GCGTAATCGAAAGATCGC (((..(((....)))))) are 45.6 °C and -25.1 kcal/mol.
GCGTACAACGC ((((...)))): the Tm in data set [1] is 55.6 °C. Besides, the folding enthalpy in data set [2] is -22.4 kcal/mol.
In the same order, the values of GCGTACACACGC ((((....)))) are 51.4 °C and -23.9 kcal/mol.
On to GCGTACCCGAAAGGGCGC (((..(((....)))))), for which the Tm in data set [1] amounted to 56.4 °C. Further, in data set [2], the folding enthalpy is -22.1 kcal/mol.
On to GCGTACCGAAAGGTCGC (((.(((....)))))), for which the Tm in data set [1] is 63.5 °C. Further, the folding enthalpy in data set [2] is -36.5 kcal/mol.
With GCGTACCGACGC ((((....)))), the Tm in data set [1] turned out to be 50.9 °C. In data set [2], the folding enthalpy was -22.5 kcal/mol.
GCGTACGAAAGTAAGCGC ((((((....)))..))): the Tm in data set [1] came out at 56.8 °C. Moreover, in data set [2], the folding enthalpy is -30.9 kcal/mol.
As for GCGTACGAAAGTAATCGC ((((((....)))..))), in data set [1], the Tm was 44.1 °C. Besides, the folding enthalpy in data set [2] was -23.6 kcal/mol.
The like results for GCGTACGAAAGTAGCGC ((((((....))).))) were, in that order, 68.8 °C and -31.1 kcal/mol.
In the same order, the values of GCGTACGAAAGTATACGC ((((((....)))..))) are 51.4 °C and -34 kcal/mol.
The like results for GCGTACGAAAGTATCCGC ((((((....)))..))) were, in that order, 38.6 °C and -23.5 kcal/mol.
With GCGTACGAAAGTATGCGC ((((((....)))..))), in data set [1], the Tm was 58.4 °C. In data set [2], the folding enthalpy was -37.5 kcal/mol.
In the same order, the values of GCGTACGGAAACATACGC (((((.(....).))))) are 46.8 °C and -33.8 kcal/mol.
In the case of GCGTACTGACGC ((((....)))), in data set [1], the Tm came to 52.4 °C. For the same sequence, the folding enthalpy in data set [2] is -21.9 kcal/mol.
On to GCGTAGCGAAAGCCGCGC (((..((....))..))), for which the Tm in data set [1] was determined as 61.6 °C. Moreover, in data set [2], the folding enthalpy is -16.2 kcal/mol.
In the same order, the values of GCGTAGCGAAAGCTCGC (((.(((....)))))) are 63.3 °C and -16.4 kcal/mol.
On to GCGTAGCGAAAGCTCGGC ((..(((....)))..)), for which the Tm in data set [1] was 39.9 °C. The folding enthalpy in data set [2] is -7.84 kcal/mol.
The like results for GCGTAGGGAAACTTGCGC (((.(.(....).).))) were, in that order, 42.3 °C and -28.5 kcal/mol.
In the same order, the values of GCGTAGTCACGC ((((....)))) are 51.5 °C and -21.2 kcal/mol.
The like results for GCGTATACGAAAGTACGC (((..(((....)))))) were, in that order, 51.6 °C and -35.4 kcal/mol.
Turning to GCGTATCCACGC ((((....)))), the Tm in data set [1] is 51.7 °C. Besides, in data set [2], the folding enthalpy was -26.4 kcal/mol.
